Measured values: ChEMBL document CHEMBL4130378, “Discovery of pentacyclic triterpene 3β-ester derivatives as a new class of cholesterol ester transfer protein inhibitors” (Eur J Med Chem, 2017)

What was measured:
[1] = biological target: T1, Cholesteryl ester transfer protein (Homo sapiens, UniProt P11597); assay: Inhibition of recombinant human CETP after 3 hrs using fluorescent cholesteryl containing HDL after 3 hrs by fluorescence assay; conditions: read-out: IC50
T1 sequence (P11597 whole entry): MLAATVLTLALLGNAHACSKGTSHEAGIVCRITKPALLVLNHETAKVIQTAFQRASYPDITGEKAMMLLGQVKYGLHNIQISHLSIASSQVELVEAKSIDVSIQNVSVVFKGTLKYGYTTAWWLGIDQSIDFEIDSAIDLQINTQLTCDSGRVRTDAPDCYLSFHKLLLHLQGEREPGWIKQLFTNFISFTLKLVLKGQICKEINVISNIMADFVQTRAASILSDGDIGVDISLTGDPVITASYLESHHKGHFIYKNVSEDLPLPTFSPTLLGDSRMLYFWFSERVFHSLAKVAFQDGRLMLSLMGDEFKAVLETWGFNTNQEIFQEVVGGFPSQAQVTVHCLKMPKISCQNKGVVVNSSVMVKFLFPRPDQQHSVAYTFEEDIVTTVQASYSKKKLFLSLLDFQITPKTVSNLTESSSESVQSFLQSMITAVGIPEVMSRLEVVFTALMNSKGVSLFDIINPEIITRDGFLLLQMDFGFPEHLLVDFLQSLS

Mus musculus [2] = assay: Antihyperlipidemic activity in transgenic ap2-CETPTg mouse model assessed as increase in plasma HDL cholesterol levels at 30 mg/kg, po qd for 14 days measured 2 hrs post dose on day 14 by automated lipid analyzer relative to control; type: functional
Outline: (§1)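 ap2-CETPTg mice, which express human CETP in adipose tissue. Oral 30 mg/kg once daily for two weeks in DMSO/cremophor/saline 3:4:93. Retro-orbital blood drawn 2 h after the day-14 dose. HDL-C, LDL-C, TG and TC measured on an automated lipid analyzer, mean ± SD (n ≥ 6), versus control group.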

[3] = MRT (0 to 48 hrs) in normal fed guinea pig at 30 mg/kg administered via oral gavage by LC-MS/MS analysis; type: ADME, organism-based, Cavia porcellus; conditions: in vivo
[4] = MRT (0 to infinity) in normal fed guinea pig at 30 mg/kg administered via oral gavage by LC-MS/MS analysis; type: ADME, organism-based, Cavia porcellus; conditions: in vivo
Mus musculus [5] = assay: Hypolipidemic activity in transgenic ap2-CETPTg mouse model assessed as reduction in plasma LDL cholesterol levels at 30 mg/kg, po qd for 14 days measured 2 hrs post dose on day 14 by automated lipid analyzer relative to control; type: functional; set-up: scale not given: the % may be the effect or the level left; outline: as §1
Mus musculus [6] = assay: Hypolipidemic activity in transgenic ap2-CETPTg mouse model assessed as reduction in plasma triglyceride levels at 30 mg/kg, po qd for 14 days measured 2 hrs post dose on day 14 by automated lipid analyzer relative to control; type: functional; set-up: scale not given: the % may be the effect or the level left; outline: as §1
Mus musculus [7] = assay: Hypolipidemic activity in transgenic ap2-CETPTg mouse model assessed as reduction in plasma total cholesterol levels at 30 mg/kg, po qd for 14 days measured 2 hrs post dose on day 14 by automated lipid analyzer relative to control; type: functional; set-up: scale not given: the % may be the effect or the level left; outline: as §1
Cavia porcellus [8] = assay: Antihyperlipidemic activity in normal fed guinea pig model assessed as increase in plasma HDL cholesterol level at 30 mg/kg administered via oral gavage as qd for 14 days measured 2 hrs post dose on day 14 relative to control; type: functional
Outline: (§2)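 Male guinea pigs, 12 weeks old, on normal diet. Gavage at 30 mg/kg once daily for two weeks. Retro-orbital plasma collected 2 h after dosing on day 14. HDL-C and LDL-C reported as mean ± SD (n ≥ 6) versus vehicle control group.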

Cavia porcellus [9] = assay: Hypolipidemic activity in normal fed guinea pig model assessed as reduction in plasma LDL cholesterol levels at 30 mg/kg administered via oral gavage as qd for 14 days measured 2 hrs post dose on day 14 relative to control; type: functional; set-up: scale not given: the % may be the effect or the level left; outline: as §2
Cavia porcellus [10] = assay: Antihyperlipidemic activity in high-fat fed guinea pig model assessed as increase in plasma HDL cholesterol level at 30 mg/kg administered via oral gavage as qd for 14 days measured 2 hrs post dose on day 14 relative to control; type: functional
Outline: (§3)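 Male guinea pigs, 12 weeks old, fed a high-fat diet (2.5% coconut oil, 0.25% cholesterol) for two weeks. Gavage at 30 mg/kg once daily for two weeks while the diet continued. Plasma taken retro-orbitally 2 h after the day-14 dose. HDL-C, LDL-C, TG and TC reported as mean ± SD (n ≥ 6) versus the untreated high-fat model group.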

Cavia porcellus [11] = assay: Hypolipidemic activity in high-fat fed guinea pig model assessed as reduction in plasma LDL cholesterol levels at 30 mg/kg administered via oral gavage as qd for 14 days measured 2 hrs post dose on day 14 relative to control; type: functional; set-up: scale not given: the % may be the effect or the level left; outline: as §3
Cavia porcellus [12] = assay: Hypolipidemic activity in high-fat fed guinea pig model assessed as reduction in plasma triglyceride levels at 30 mg/kg administered via oral gavage as qd for 14 days measured 2 hrs post dose on day 14 relative to control; type: functional; set-up: scale not given: the % may be the effect or the level left; outline: as §3
Cavia porcellus [13] = assay: Hypolipidemic activity in high-fat fed guinea pig model assessed as reduction in plasma total cholesterol levels at 30 mg/kg administered via oral gavage as qd for 14 days measured 2 hrs post dose on day 14 relative to control; type: functional; set-up: scale not given: the % may be the effect or the level left; outline: as §3
Cavia porcellus [14] = assay: Toxicity in normal fed guinea pig model assessed as effect on systolic blood pressure at 30 mg/kg administered via oral gavage as qd for 14 days; type: organism-based; conditions: in vivo, 336 h
Cavia porcellus [15] = assay: Toxicity in high-fat fed guinea pig model assessed as effect on systolic blood pressure at 30 mg/kg administered via oral gavage as qd for 14 days; type: organism-based; conditions: in vivo, 336 h
[16] = Octanol-water partition coefficient, log P of the compound at pH 7.4 by HPLC based shake flask method; type: physicochemical
[17] = AUC (0 to 48 hrs) in normal fed guinea pig at 30 mg/kg administered via oral gavage by LC-MS/MS analysis; type: ADME, organism-based, Cavia porcellus; set-up: time < 48 hr, dose 30 mg/kg, route oral; conditions: in vivo
[18] = AUC (0 to infinity) in normal fed guinea pig at 30 mg/kg administered via oral gavage by LC-MS/MS analysis; type: ADME, organism-based, Cavia porcellus; set-up: dose 30 mg/kg, route oral, time infinity; conditions: in vivo
[19] = Cmax in normal fed guinea pig at 30 mg/kg administered via oral gavage by LC-MS/MS analysis; type: ADME, organism-based, Cavia porcellus; set-up: dose 30 mg/kg, route oral; conditions: in vivo
[20] = Tmax in normal fed guinea pig at 30 mg/kg administered via oral gavage by LC-MS/MS analysis; type: ADME, organism-based, Cavia porcellus; conditions: in vivo
[21] = Terminal half life in normal fed guinea pig at 30 mg/kg administered via oral gavage by LC-MS/MS analysis; type: ADME, organism-based, Cavia porcellus; conditions: in vivo, read-out: beta t1/2 (converted)
[22] = Aqueous solubility of the compound; type: physicochemical; conditions: buffer
Cavia porcellus [23] = assay: Drug metabolism in normal fed guinea pig assessed as formation of oleanolic acid at 30 mg/kg administered via oral gavage by LC-MS/MS analysis; type: ADME, organism-based; conditions: in vivo

Work on `C=C(C)[C@@H]1CC[C@]2(C(=O)O)CC[C@]3(C)[C@H](CC[C@@H]4[C@@]5(C)CC[C@H](OC(=O)CCCC(=O)O)C(C)(C)[C@@H]5CC[C@]43C)[C@@H]12` yielded an IC50 [1] of 38 µM.
In the case of `CC1(C)CC[C@]2(C(=O)O)CC[C@]3(C)C(=CC[C@@H]4[C@@]5(C)CC[C@H](OC(=O)CCN6CCOCC6)C(C)(C)[C@@H]5CC[C@]43C)[C@@H]2C1`, the IC50 [1] is reported as 68.5 µM.
For `CC1(C)CC[C@]2(C(=O)O)CC[C@]3(C)C(=CC[C@@H]4[C@@]5(C)CC[C@H](OC(=O)CCCC(=O)O)C(C)(C)[C@@H]5CC[C@]43C)[C@@H]2C1`, the IC50 [1] was 3.5 µM.
Compound `CC1(C)CC[C@]2(C(=O)OCC(=O)O)CC[C@]3(C)C(=CC[C@@H]4[C@@]5(C)CC[C@H](OC(=O)CCCC(=O)O)C(C)(C)[C@@H]5CC[C@]43C)[C@@H]2C1` has an IC50 [1] of 38.9 µM.
Work on `CC1(C)CC[C@]2(C(=O)O)CC[C@]3(C)C(=CC[C@@H]4[C@@]5(C)CC[C@H](OC(=O)CCCCC(=O)O)C(C)(C)[C@@H]5CC[C@]43C)[C@@H]2C1` yielded an IC50 [1] of 7 µM.
Compound `CC1(C)CC[C@]2(C(=O)O)CC[C@]3(C)C(=C2C1)CC[C@@H]1[C@@]2(C)CC[C@H](OC(=O)CCCC(=O)O)C(C)(C)[C@@H]2CC[C@]13C` has an IC50 [1] of 10.3 µM.
`CC1(C)CC[C@]2(C(=O)O)CC[C@]3(C)C(=CC[C@@H]4[C@@]5(C)CC[C@H](OC(=O)CCC(=O)NCCS(=O)(=O)O)C(C)(C)[C@@H]5CC[C@]43C)[C@@H]2C1` showed an IC50 [1] of 23.1 µM.
`CC1(C)CC[C@]2(C(=O)O)CC[C@]3(C)C(=CC[C@@H]4[C@@]5(C)CC[C@H](OC(=O)c6ccccc6C(=O)O)C(C)(C)[C@@H]5CC[C@]43C)[C@@H]2C1` showed an IC50 [1] of 2.3 µM, an Activity (Mus musculus [2]) of 11.1% and an MRT last [3] of 14.9 h. For the same compound, the MRT inf [4] was 23.4 h, the Activity (Mus musculus [5]) was 34.2% and the Activity (Mus musculus [6]) was 29.3%. The Activity (Mus musculus [7]) was 5.8%, the Activity (Cavia porcellus [8]) was 32.3% and the Activity (Cavia porcellus [9]) was 19.8%. For the same compound, the Activity (Cavia porcellus [10]) was 72.8%, the Activity (Cavia porcellus [11]) was 40.8% and the Activity (Cavia porcellus [12]) was 27.3%. For the same compound, the Activity (Cavia porcellus [13]) was 20.3%, the Activity (Cavia porcellus [14]) was “Non-Toxic” and the Activity (Cavia porcellus [15]) was “Non-Toxic”. For the same compound, the logD [16] was 0.49, the AUC(0-t) at 48 h [17] was 9340 ng·h/mL and the AUC(0-inf) [18] was 10900 ng·h/mL. The Cmax [19] was 1270 ng/mL, the Tmax [20] was 1.46 h and the half-life [21] was 18.8 h. For the same compound, the solubility [22] was “Soluble” and the Drug metabolism (Cavia porcellus [23]) was “Metabolite_Detected”.
`C[C@H]1[C@H](C)CC[C@]2(C(=O)O)CC[C@]3(C)C(=CC[C@@H]4[C@@]5(C)CC[C@H](OC(=O)CCCC(=O)O)C(C)(C)[C@@H]5CC[C@]43C)[C@H]12` showed an IC50 [1] of 3.4 µM.
